From PubChem
Only some compounds are listed: those with a hit (about 3% of all), similar ones and a draw of the others.
DSG3 Ab inh: blocks pemphigus antibody binding to human desmoglein-3. P32926. DSG3-coupled beads, scFv-anti-DSG3-GFP binding, flow cytometry; stronger effect = lower value. binding (percent of control), % at 10 µM. 310,000 tested, 0.48% active;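 active = binding more than 3 SD below its plate's average and above zero; inconclusive = below that plate limit but binding exactly zero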;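 note: hits lower antibody fragment binding to DSG3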
Granule exo inh: blocks lytic granule exocytosis. inhibition, % at 10 µM. 360,000 tested, 0.66% active. TALL-104 LAMP-1 surface exposure, flow cytometry; cells stimulated with thapsigargin and PMA;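 active = inhibition above about 55%, limit read from the data; inconclusive = no clear call, values can overlap the other calls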
Cardio protect: modulators protecting cardiomyocytes from myocardial damage; H9c2 cardiomyocytes, H2O2 injury protection, ATPLite, 2 h; protection from H2O2 cell death, % at 20 µM; 360,000 tested, 0.63% active;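 active = compounds giving at least 50% protection of heart cells from peroxide-induced death in the single-dose screen, raw or plate-pattern-corrected value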;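 note: 0% = DMSO wells with peroxide and 100% = DMSO wells without peroxide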
SENP1 inh: blocks the human SENP1 SUMO protease catalytic domain; recombinant SENP1 catalytic domain, CyPet-SUMO1-YPet FRET cleavage; inhibition, % at 10 µM; 360,000 tested, 0.21% active; AID 624204;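 active = inhibition at least 30% at 10 µM, raw YFP signal under a set limit, fluorescence ratio 0.5 to 1.5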;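 note: 0% = enzyme with DMSO and 100% = no enzyme wells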
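Assay system: hSENP1 catalytic domain, recombinant. Amount: SENP1 enzyme, 20 pM final. Schedule: 50 min reaction, RT, dark. Technique: FRET, CFP and YFP emission. Control set: no-enzyme wells low, DMSO-plus-enzyme wells high control.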
Myeloid diff MLP: myeloid differentiation induction. calls only at 10 µM. ER-HoxA9 myeloid progenitors, lysozyme-GFP differentiation, flow cytometry. AID 624256. 360,000 tested, 1% active;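 active = normalized GFP-positive differentiation at or above the plate's own cutoff, the solvent-only control mean plus 3 SD; inconclusive = no clear call, values can overlap the other calls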;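 note: cells exposed to compound for four days before flow analysis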
HNF4A DNA FP: change in binding of human HNF4 alpha to DNA | 360,000 tested, 0.3% active | HNF4a-FITC DNA binding, fluorescence polarization, 1 h | activity change, % at 10 µM | P41235; in the data active = activity change above about 30%, passing the limit was not always enough
An asterisk follows results filed as active; i = inactive; ? = inconclusive; . = no result shown; + = active, no number.

SMILES	DSG3 Ab inh	Granule exo inh	Cardio protect	SENP1 inh	Myeloid diff MLP	HNF4A DNA FP
Nc1c(-c2ccccc2)cnc2cc(-c3ccccc3)nn12	79.6*	0.2	-23.9	-0.2	i	2.2
COc1cccc(-c2nn(-c3ccccc3)cc2C(=O)Nc2nccs2)c1	93.2	3.2	62.6*	-0.2	i	-2.0
CN=C1NC(C)(C)C2CCC(C)(CC2)S1	97.5	1.3	3.0	1.2	+	-3.9
CCOc1cc(/C=N/NC(=O)c2cccnc2)ccc1OCC(=O)N(C)C	78.2*	-4.6	1.1	0.1	i	0.4
Cc1cc(OC(=O)c2cc([N+](=O)[O-])ccc2Cl)c([N+](=O)[O-])c(=O)[nH]1	95.3	0.8	-7.1	1.4	i	2.0
CCN(CC)c1ccc(/C=N/N2C(C)CCCC2C)c(O)c1 (centres undefined)	92.6	-9.4	1.3	-28.7	.	3.2
Nc1cc[n+](CC(=O)c2ccc3c(c2)OCCO3)cc1	99.6	0.8	1.8	1.8	+	-0.1
O=c1[nH]c2cc3c(cc2cc1CN(CC1CCCO1)S(=O)(=O)c1ccc(Cl)cc1)OCCO3 (centres undefined)	96.7	1.2	-2.7	2.3	i	-0.8
CC1(C)C(=O)OC(c2ccc([N+](=O)[O-])cc2)C(C)(C)C1=O (centres undefined)	110.0	-10.6	-3.1	1.0	i	-0.1
COc1cc(N=c2ssnc2Cl)cc(OC)c1	62.1*	-1.1	-1.3	2.5	i	3.5
c1ccc(Oc2ccc(-n3cnnn3)cc2)cc1	97.0	-2.4	-1.4	0.4	i	56.5*
Cc1c(Cc2ccccc2)sc(/N=C/c2ccc3ccccc3c2)c1C(N)=O	120.8	3.2	1.8	-29.4	?	12.7
O=C(NCCNC(=O)Nc1ccc(Cl)cc1)Nc1ccc(Cl)cc1	.	0.7	-2.6	1.1	+	-0.4
COc1ccc(S(=O)(=O)N(C)C)cc1NC(=O)CCNC(=O)c1ccccc1OC	102.5	-0.6	8.6	2.8	i	1.7
N#C/C(=C\c1cn(-c2ccccc2)nc1-c1cccnc1)c1nnc2n1CCCCC2	99.8	-1.2	51.0*	1.2	i	-1.7
COC(=O)c1c(NC(=O)CSc2ncn[nH]2)sc(C)c1C	114.0	-6.4	0.1	-3.6	i	1.0
O=C(NC1CCCCC1)C(c1ccc(O)cc1)N(CC1CCCO1)C(=O)C1COc2ccccc2O1 (centres undefined)	78.2*	-2.4	-2.3	2.6	i	2.2
O=C(NCCc1ccccc1)C1CCN(c2nc3ccccc3o2)CC1	105.4	-0.9	2.9	1.2	i	-4.1
CCC(=O)NC(=S)Nc1ccc(N2CCN(C(=O)c3ccc(Cl)cc3)CC2)cc1	95.0	8.3	-14.3	-0.7	i	-2.0
O=C(O)c1cc(S(=O)(=O)Nc2ccc3cn[nH]c3c2)ccc1Cl	100.8	-1.1	9.2	-1.0	i	-7.1
N#C/C(=C/c1ccc(N2CCCCCC2)o1)c1ccc(Cl)cc1	201.6	83.7*	-12.7	-5.9	?	109.8
Cc1cc(Cl)ccc1C(O)c1ncc(-c2ccc(Cl)cc2)[nH]1 (centres undefined)	.	-4.1	-31.2	1.0	i	-0.3
CN(CC1COc2ccccc2O1)C(=O)CSc1nncs1 (centres undefined)	91.4	-2.4	-1.6	2.7	?	-4.3
COc1ccccc1NC(=O)COc1cccc2c1CCNC2=O	96.2	-0.9	63.9*	1.1	i	3.0
CSCCC(NS(=O)(=O)c1ccc2ccccc2c1)C(=O)OCC(=O)c1ccc(C(C)C)cc1 (centres undefined)	98.2	10.2	-13.2	-3.1	+	5.0
SMILES	DSG3 Ab inh	Granule exo inh	Cardio protect	SENP1 inh	Myeloid diff MLP	HNF4A DNA FP
COC(=O)CCCc1nc2ccccc2s1	98.5	-1.1	-0.9	0.8	i	1.7
O=C1C=CC(c2c[nH]c3ccccc23)CC1 (centres undefined)	.	-7.7	.	-3.5	i	-1.5
COc1ccc(CCC(=O)OCc2csc(CC(=O)Nc3ccccc3C)n2)cc1	.	-0.4	6.3	-14.9	+	1.5
Cc1ccc2nc(NC(=O)c3ccc4ncsc4c3)sc2c1	-6.3*	4.2	-18.1	-140.4	i	2.3
CCCn1c(NC(=O)CCNC(=O)c2ccccc2Cl)nc2ccccc21	.	4.3	-4.9	-5.5	i	-1.2
CCSc1nnc(N)s1	102.3	-7.1	76.3*	3.4	i	-0.4
C#CCOCCOCCOCCNc1nc(N2CCN(C(=O)CCCCCCCCCCNC(=O)[C@H](CCCCN)n3cc(C)nn3)CC2)nc(N2CCN(C(=O)CCCCCCCCCCNC(=O)[C@H](CCCCN)n3cc(CCCC(=O)O)nn3)CC2)n1	112.1	-0.9	-3.8	-3.0	i	37.8*
Cc1ccc(S(=O)(=O)N2CCN(Cc3csc(C)n3)CC2)cc1	.	-3.4	-1.6	0.9	+	-5.9
CC#C[C@]1(O)CC[C@H]2[C@@H]3CCC4=CC(=O)CCC4=C3[C@@H](c3ccc(N(C)C)cc3)C[C@@]21C	.	4.8	20.9	0.1	i	0.9
O=C(NC1CSC/C1=N\O)c1ccccc1 (centres undefined)	81.7*	-6.1	0.5	-0.1	i	-2.0
Cn1ccsc1=NC(=O)c1ccc([N+](=O)[O-])o1	101.7	0.4	2.2	0.0	+	-12.9
O=C1C=C(/C=C/c2ccccc2)C[C@@H](c2ccc3c(c2)OCO3)C1	100.6	8.2	-5.1	0.3	i	0.1
CC[N+]1=C(C)C(C)(C)c2cc(C)ccc21	97.6	9.8	-18.6	-36.1	+	13.2
COc1cc(Cn2c3ccc(NC(=O)CCc4cccnc4)cc3c(=O)n2C)ccc1F	.	-3.2	-1.2	6.8	i	-0.8
CCN(CC)c1ccc(/C=N/NC(=O)OC)c(O)c1	109.0	2.7	-6.9	-2.0	i	-5.1
CC(C)NC(=O)CCn1nc(-c2ccc(Cl)cc2)c2ccccc2c1=O	.	7.9	-5.8	2.7	i	-1.4
O=S(=O)(Nc1nc2ccccc2nc1Cl)c1ccc2c(c1)OCCO2	100.0	-0.9	-4.5	-12.1	i	-2.9
CCn1c(/C=C/c2c(C)[nH]c3ccccc23)nc2ccccc2c1=O	109.8	-2.0	-13.4	-25.2	+	21.9
